Screening data (PubChem BioAssay)
Hits are enriched below; roughly 2% of the tested compounds scored in any of these assays.
PKD1 inh: inhibitors of human PKD1 kinase. Q15139. inhibition, % (test concentration not listed). 200,000 compounds, 0.056% hits. AID 797. PKD1 kinase fluorescence polarization assay
EBV gp42 inh: EBV gp42 inhibition; AID 1085; Q1HVG2; 220,000 compounds, 0.42% hits; inhibition, % (tested at 21.74 µM); Fluorescence polarization binding assay, mP read-out
Target sequence (Q1HVG2 whole entry, looked up): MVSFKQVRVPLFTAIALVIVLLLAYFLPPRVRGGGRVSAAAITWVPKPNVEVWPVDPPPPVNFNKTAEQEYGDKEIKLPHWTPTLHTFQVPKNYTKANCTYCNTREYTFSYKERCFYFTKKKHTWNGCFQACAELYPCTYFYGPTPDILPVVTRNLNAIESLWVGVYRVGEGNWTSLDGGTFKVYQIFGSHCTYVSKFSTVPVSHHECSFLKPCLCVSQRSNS
MEX-5 binding: C. elegans MEX-5 TCR-2 RNA binding activity | activity score (negative = inhibition of binding), % at 10 µM | 300,000 compounds, 0.38% hits | MEX-5/FITC-TCR2 RNA binding, fluorescence polarization; hits give low values | Q9XUB2;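 active = inhibition past about -25% in most replicates, and total fluorescence under double the plate's negative control median, limit read from the data; inconclusive = replicates evenly split on the limit, or fluorescence at least double controls; inactive = too little inhibition in most replicates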
RanGTP-Imp inh: inhibitors of RanGTP-importin-beta interaction, primary screen, biochemical, FRET, CFP-Ran, YFP-importin-beta, homogeneous; cell-free CFP-Ran/YFP-importin-beta FRET ratio; 300,000 compounds, 1.1% hits; inhibition, % (concentration not given with the values); AID 2216;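 active = more than half of the replicate wells show a fall in the fluorescence ratio signal beyond about 16%, limit read from the data, passing the limit was not always enough; inconclusive = exactly half of the replicate wells pass the set limit; inactive = fewer than half of replicates pass the limit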
Runt-CBFb FRET: blocks binding of human RUNX1 Runt domain to CBFb; Q01196+Q13951; Cerulean-Runt/Venus-CBFb FRET ratio 530/480, 1 h; inhibition, % at 20 µM; 220,000 compounds, 0.46% hits; AID 1496;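 active = inhibition over about 50% at 20 µM in the single-dose screen, limit read from the data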
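Schedule: protein complex preformed 1 h, compound exposure 1 h, room temperature, dark; test system: Cerulean-labeled Runt domain protein; amount: 100 nM per protein; buffer or medium: Tris 50 mM pH 7.5, KCl, K2SO4, 0.01% BSA; read-out: loss of energy transfer signal; detection: FRET fluorescence; controls: 5 µM unlabeled CBFb as full-inhibition high control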
Runt-SMMHC FRET: inhibitors of human RUNX1 Runt domain binding to CBFb-SMMHC; Q01196+Q13951; Cerulean-Runt/Venus-CBFb-SMMHC FRET ratio 530/480, 1 h; inhibition, % at 20 µM; 220,000 compounds, 0.74% hits;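 active = mean inhibition across duplicate retests at 20 µM reaching about 50%, limit read from the data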;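 also: inhibitors lower the FRET ratio by blocking Runt binding to CBFb-SMMHC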
Hits are given with their value; 0 = inactive; ? = inconclusive; - = no result shown. Rule as the data show it, unless noted: active = inhibition above about 50%; inactive = the rest.

SMILES	PKD1 inh	EBV gp42 inh	MEX-5 binding	RanGTP-Imp inh	Runt-CBFb FRET	Runt-SMMHC FRET
CCn1c(=O)cc(SCC(=O)Nc2ccc(OC)c(OC)c2)c2ccccc21	0	0	0	0	0	0
Nc1c(C(=O)NCCN2CCOCC2)c2nc3ccccc3nc2n1-c1cccc(F)c1	0	0	0	78	71	61
Cc1ccc(CNS(=O)(=O)c2cc3c4c(c2)CCN4C(=O)CC3)cc1	-	-	0	0	-	-
CS(=O)(=O)Nc1cccc(C2=NN(S(C)(=O)=O)C(c3ccc4c(c3)OCO4)C2)c1 (stereo not drawn)	0	0	0	0	0	0
COc1ccccc1Nc1cc2cc(Br)ccc2c(=O)[nH]1	-	-	0	34.5	-	-
Cn1c(SCC(=O)NNC(=O)c2ccc(Cl)cc2)nnc1-c1cccnc1	0	0	0	0	0	0
CCc1cc2c(=O)c(-c3nc4ccccc4n3C)c(C)oc2c(CN(CC)CC)c1O	0	0	0	0	0	0
COc1ccc(NC(=O)CSc2nc3ccccc3c(=O)n2Cc2cccs2)c(OC)c1	0	0	0	0	0	0
COc1ccccc1NC(=O)c1ccc2nc(C)c(C)nc2c1	-	-	0	0	-	-
CCCOc1ccc(-c2nn(-c3ccccc3)cc2/C=C2\SC(N)=NC2=O)cc1	0	0	0	19	0	0
CCc1ccc(NC(=O)/C(C#N)=C/c2cc3ccc(C)cc3nc2N2CCOCC2)cc1	0	0	-41	0	0	0
CCOc1ccc(N=Nc2c(=O)[nH]n3c(=O)cc(C)[nH]c23)cc1	0	0	-51	0	0	0
Fc1ccc(C2=CC(c3ccc(Br)o3)n3ncnc3N2)cc1 (stereo not drawn)	0	62	-	-	0	0
COc1ccccc1CCC(=O)OCC(=O)Nc1ccc(C(N)=O)cc1	-	-	0	0	-	-
Cc1cc(N/N=C/c2ccc(O)cc2O)c2ccccc2n1	-	-	0	0	-	-
COc1ccccc1C(=O)NCC(=O)NCCc1ccc(Cl)cc1	-	-	0	0	-	-
COCCN(CCOC)Cc1c(O)ccc2c1O/C(=C\c1ccco1)C2=O	-	-	?	0	-	-
O=C(Cn1cc2c(n1)CCCC2)NCc1cccs1	0	0	0	0	0	0
COC(=O)c1c(C(=O)OC)c2cc(C(=O)c3ccccc3)ccn2c1Cl	0	0	0	29.4	0	0
CCn1c(CSc2nnc3ccccn23)nc2cc(C(=O)O)ccc21	0	83	0	?	0	0
COc1ccc([N+](=O)[O-])cc1NC(=O)CSc1nccc(C)n1	0	0	0	0	0	0
Cc1cc2c(cc1S(=O)(=O)NCCc1ccc(Cl)cc1)OCC(=O)N2	-	-	0	0	-	-
O=C1c2ccccc2C(=O)c2[nH]cnc21	-	0	?	0	0	0
NC(=O)c1cc2ccc(O)cc2oc1=Nc1ccccc1	0	0	0	176	0	65
CCc1nn(CC(=O)N(C)C2CCCCC2)c(=O)c2cc3cc(C)ccc3n12	-	-	0	0	-	-
SMILES	PKD1 inh	EBV gp42 inh	MEX-5 binding	RanGTP-Imp inh	Runt-CBFb FRET	Runt-SMMHC FRET
C(=N\Nc1nc2ccccc2[nH]1)/c1ccccn1	0	0	-42	0	0	0
Cc1ccc(Nc2nc3ccccc3nc2-n2nc(C)cc2C)cc1	0	0	0	31	0	0
CCc1ccccc1N1CSC2=C(C#N)C(c3cc(OC)c(OC)cc3OC)CC(=O)N2C1 (stereo not drawn)	0	0	0	0	0	0
NS(=O)(=O)c1ccc(NC(=O)c2ccc(-c3ccccc3)cc2)cc1	0	62	-	-	0	0
O=[N+]([O-])c1ccc(C2(O)CN(c3ccccc3)C3=[N+]2CCS3)cc1 (stereo not drawn)	0	0	0	0	0	0
O=C(O)CCNc1ccc(NCCC(=O)O)c2c1C(=O)c1ccccc1C2=O	-	-	-54.6	0	-	-
COC(=O)C1=C(C)N(CC2CCCO2)C(=O)C1 (stereo not drawn)	0	0	0	17	0	0
CC1CCN(Cc2c(O)ccc3c2O/C(=C\c2ccco2)C3=O)CC1	0	0	?	0	0	0
CCn1nc(NC(=O)Cc2ccc(OC)cc2)c2cc3cccc(C)c3nc21	-	0	0	24.2	82.1	82.5
N=c1c(C(=O)NCc2ccc(F)cc2)cc2c(=O)n3ccccc3nc2n1Cc1ccco1	0	0	0	0	69.4	-
Cn1c(=O)c(NC2CCCCC2)c2c3c(cccc31)C(=O)c1ccccc1-2	0	139	-	-	0	0
